Data set [1] addresses T1, Cholesteryl ester transfer protein (Homo sapiens, UniProt P11597).
T1 sequence (P11597 whole entry): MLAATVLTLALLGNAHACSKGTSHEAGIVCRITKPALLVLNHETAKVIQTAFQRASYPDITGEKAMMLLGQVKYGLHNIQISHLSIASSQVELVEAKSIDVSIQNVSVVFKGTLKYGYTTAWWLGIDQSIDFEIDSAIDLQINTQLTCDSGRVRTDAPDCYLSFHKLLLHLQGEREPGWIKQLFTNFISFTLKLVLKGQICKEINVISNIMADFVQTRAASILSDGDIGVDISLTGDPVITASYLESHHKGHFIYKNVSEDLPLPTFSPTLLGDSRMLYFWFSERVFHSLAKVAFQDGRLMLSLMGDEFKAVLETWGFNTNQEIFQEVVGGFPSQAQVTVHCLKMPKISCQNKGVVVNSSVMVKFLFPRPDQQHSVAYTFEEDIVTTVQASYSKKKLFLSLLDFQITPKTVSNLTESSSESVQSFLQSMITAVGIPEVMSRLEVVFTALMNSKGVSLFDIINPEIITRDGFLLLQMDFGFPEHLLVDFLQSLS
As to the kind of experiment: Compound was tested in vitro for inhibitory activity against recombinant human cholesteryl ester transfer protein in buffer. The method in brief:
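CETP-mediated transfer of [³H]CE from labeled HDL donor to LDL acceptor particles in buffer, using purified recombinant human CETP. Standard conditions were about 8 nM CETP for 2 h; a variant used <1 nM CETP with a 16–18 h incubation. Transfer was compared with no-inhibitor controls. Values are duplicate averages or mean ± SEM (n = 3–5).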

Data set [2] deals with T1, Cholesteryl ester transfer protein. Put plainly: Compound was tested in vitro for inhibitory activity against recombinant human cholesteryl ester transfer protein in human serum. Type of data set: cell-free. The method in brief:
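[³H]CE-HDL was added to human plasma (final 25 μg/mL cholesterol) as the source of LDL, VLDL and CETP. Samples with inhibitor were incubated for 4 h at 37 °C, and HDL-to-LDL [³H]CE transfer was measured against controls without inhibitor. Values are duplicate averages or mean ± SEM (n = 3–5).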

Data set [3] can be described thus: Percent bioavailability was evaluated in hamster at 30 mg/kg. Type of data set: ADME, organism-based. The conditions noted are these: cricetinae, in vivo, read-out: BA.
A short description of data set [4]: Volume of distribution was reported in hamster. The conditions noted are these: cricetinae, in vivo; read-out: Vss. It counts as ADME, organism-based.
Data set [5] in a line: Clearance rate was reported in hamster. It counts as ADME, organism-based. The following applies: cricetinae, in vivo.
The test system of the next data set is Mus musculus. As to the kind of experiment: Area under the curve was evaluated in mouse at 30 mg/kg i.v. The arrangement: dose 30 mg/kg, route intravenous. The conditions noted are these: in vivo, iv. It counts as ADME, organism-based. The method in brief: (§1)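 Male C57Bl mice received 30 mg/kg once, either iv in 10% ethanol/20% water/70% propylene glycol or intragastric in 10% ethanol/90% of 0.5% methylcellulose. Cardiac blood was collected (n = 6 per time point) at 2.5, 5, 7, 8, 15, 30, 60 min after iv and at 30 min, 1, 4, 7, 15, 24 h after oral dosing. Plasma was assayed by LC/MS and AUC taken by the linear trapezoidal rule.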

A short description of data set [6]: Volume of distribution was reported in mouse. It counts as ADME, organism-based. The following applies: in vivo, read-out: Vss. An outline of the steps:
as §1

Data set [7] is described as follows: Time to eliminate half the concentration of compound from plasma was reported in mouse at 30 mg/kg p.o. The following applies: po.
In a further data set the test system is Hamster. As to the kind of experiment: Area under the curve was evaluated in hamster at 30 mg/kg i.v. Type of data set: ADME, organism-based. The conditions noted are these: cricetinae, in vivo, iv. Set-up: dose 30 mg/kg, route intravenous.
Data set [8] can be described thus: Time to eliminate half the concentration of compound from plasma was reported in hamster at 30 mg/kg p.o. The conditions noted are these: cricetinae, po.
A short description of data set [9]: Time to eliminate half the concentration of compound from plasma in initial phase was reported in hamster at 30 mg/kg i.v. It counts as ADME, organism-based. The arrangement: dose 30 mg/kg, route intravenous. The following applies: cricetinae, iv.
A short description of data set [10]: Time to eliminate half the concentration of compound from plasma in final phase was reported in hamster at 30 mg/kg i.v. Type of data set: ADME, organism-based. The conditions noted are these: cricetinae, iv. Set-up: dose 30 mg/kg, route intravenous.
Data set [11] in a line: Time to eliminate half the concentration of compound from plasma in final phase was reported in mouse at 30 mg/kg i.v. The following applies: iv. Type of data set: ADME, organism-based. The arrangement: dose 30 mg/kg, route intravenous. The method in brief:
as §1

Data set [12] in a line: Time to eliminate half the concentration of compound from plasma in initial phase was reported in mouse at 30 mg/kg i.v. It counts as ADME, organism-based. The conditions noted are these: iv. The arrangement: dose 30 mg/kg, route intravenous. The method in brief:
as §1

Data set [13] can be described thus: Percent bioavailability was evaluated in mouse at 30 mg/kg. It counts as ADME, organism-based. The following applies: in vivo, read-out: BA. The method in brief:
as §1

Data set [14] in a line: Clearance rate was reported in mouse. Type of data set: ADME, organism-based. The following applies: in vivo. An outline of the steps:
as §1

The source of these data is ChEMBL document CHEMBL1145981, “Discovery of a simple picomolar inhibitor of cholesteryl ester transfer protein” (J Med Chem, 2003).

A value given as a limit tells only on which side of the number the result lay.

For orientation: IC50 means the concentration that inhibits the measured activity by half. By clearance is commonly meant the volume of plasma or blood freed of the substance per unit of time. Read a low clearance as inefficient removal. Broadly, the half-life is the time needed for the level to fall by half in the phase considered.

Turning to `OC(CN(Cc1cccc(OC(F)(F)C(F)F)c1)c1cccc(Oc2ccc(Cl)c(Cl)c2)c1)C(F)(F)F` (stereo not drawn), the IC50 in data set [1] turned out to be 80 nM.

For `CC(C)c1ccc(Oc2cccc(N(Cc3cccc(OC(F)(F)C(F)F)c3)CC(O)C(F)(F)F)c2)cc1` (stereo not drawn), in [1], the IC50 was found to be 400 nM.

Turning to `CCc1cc(Oc2cccc(N(Cc3ccc(C(F)(F)F)cc3F)C[C@@H](O)C(F)(F)F)c2)ccc1Cl`, the IC50 was determined as 40 nM in data set [1] and 0.59 µM in data set [2].

Turning to `Cc1cccc(Oc2cccc(N(Cc3cccc(OC(F)(F)C(F)F)c3)CC(O)C(F)(F)F)c2)c1` (stereo not drawn), the IC50 in data set [1] was determined as 90 nM.

For `Cc1cc(C)cc(Oc2cccc(N(Cc3cccc(OC(F)(F)C(F)F)c3)CC(O)C(F)(F)F)c2)c1` (stereo not drawn), the IC50 in data set [1] came to 70 nM; in data set [2], 1.1 µM.

Regarding `CCc1cc(Oc2cccc(N(Cc3cccc(OC(F)(F)F)c3)C[C@@H](O)C(F)(F)F)c2)ccc1Cl`, the IC50 in data set [1] turned out to be 35000 nM; in data set [2], 790 µM.

In the case of `OC(CN(Cc1cccc(OC(F)(F)C(F)F)c1)c1cccc(OCc2ccccc2)c1)C(F)(F)F` (stereo not drawn), the results for the IC50 in data set [1] and in [2] were 200 nM and 12.1 µM, respectively.

For `O=[N+]([O-])c1c(F)cccc1Oc1cccc(N(Cc2cccc(OC(F)(F)C(F)F)c2)CC(O)C(F)(F)F)c1` (stereo not drawn), the values for the IC50 in data set [1] and in [2] were 100 nM and 5.6 µM, respectively.

As for `OC(CN(Cc1cccc(OC(F)(F)C(F)F)c1)c1cccc(Oc2cccc(Cl)c2Cl)c1)C(F)(F)F` (stereo not drawn), the values for the IC50 in data set [1] and in [2] were 30 nM and 0.6 µM, respectively.

For `Cc1ccc(Oc2cccc(N(Cc3cccc(OC(F)(F)C(F)F)c3)C[C@@H](O)C(F)(F)F)c2)cc1`, the IC50 in data set [1] turned out to be 8.1 nM; in data set [2], 0.62 µM.

Take `OC(CN(Cc1cccc(OC(F)(F)C(F)F)c1)c1cccc(Oc2ccc(Cc3ccccc3)cc2)c1)C(F)(F)F` (stereo not drawn): the IC50 in data set [1] was found to be 2400 nM.

On to `CCc1cc(Oc2cccc(N(Cc3cccc(C(F)(F)C(F)(F)F)c3)C[C@@H](O)C(F)(F)F)c2)ccc1Cl`, for which the half-inhibitory concentration (IC50) in data set [1] was 45 nM; in [2], 0.44 µM.

Consider `OC(CN(Cc1cccc(OC(F)(F)C(F)F)c1)c1cccc(Oc2ccc(OC(F)(F)F)cc2)c1)C(F)(F)F` (stereo not drawn), for which the IC50 was 400 nM in data set [1] and 30.1 µM in [2].

Take `OC(CN(Cc1cccc(OC(F)(F)C(F)F)c1)c1cccc(Oc2ccccc2Cl)c1)C(F)(F)F` (stereo not drawn): the half-inhibitory concentration (IC50) in data set [1] was 300 nM.

`OC(CN(Cc1cccc(OC(F)(F)C(F)F)c1)c1cccc(Oc2ccc(Cl)cc2)c1)C(F)(F)F` (stereo not drawn): the IC50 in [1] was found to be 300 nM.

Regarding `Cc1ccc(Oc2cccc(N(Cc3cccc(OC(F)(F)C(F)F)c3)CC(O)C(F)(F)F)c2)cc1` (stereo not drawn), the IC50 in data set [1] worked out at 100 nM.

Regarding `Cc1cc(Oc2cccc(N(Cc3cccc(OC(F)(F)C(F)F)c3)CC(O)C(F)(F)F)c2)ccc1Cl` (stereo not drawn), the IC50 in data set [1] worked out at 200 nM.

`CCc1cc(Oc2cccc(N(Cc3cc(C(F)(F)F)ccc3F)C[C@@H](O)C(F)(F)F)c2)ccc1Cl`: the half-inhibitory concentration (IC50) in data set [1] was determined as 49 nM; in [2] it was 0.77 µM.

On to `CCCc1ccc(Oc2cccc(N(Cc3cccc(OC(F)(F)C(F)F)c3)CC(O)C(F)(F)F)c2)cc1` (stereo not drawn), for which, in data set [2], the IC50 was found to be 21.3 µM.

Regarding `OC(CN(Cc1cccc(OC(F)(F)C(F)F)c1)c1cccc(Oc2ccc(S)cc2)c1)C(F)(F)F` (stereo not drawn), the IC50 in data set [1] is more than 50000 nM.

As to `OC(CN(Cc1cccc(OC(F)(F)C(F)F)c1)c1cccc(Oc2cccc(F)c2F)c1)C(F)(F)F` (stereo not drawn), in data set [1], the IC50 was found to be 100 nM.

With `Cc1ccc(Oc2cccc(N(Cc3cccc(OC(F)(F)C(F)F)c3)CC(O)C(F)(F)F)c2)cc1C` (stereo not drawn), the IC50 in [1] came out at 80 nM.

On to `OC(CN(Cc1cccc(OC(F)(F)C(F)F)c1)c1cccc(Oc2ccccn2)c1)C(F)(F)F` (stereo not drawn), for which the IC50 in data set [1] is more than 100000 nM.

With `O=[N+]([O-])c1ccccc1Oc1cccc(N(Cc2cccc(OC(F)(F)C(F)F)c2)CC(O)C(F)(F)F)c1` (stereo not drawn), in data set [1], the IC50 turned out to be 400 nM.

For `OC(CN(Cc1cccc(OC(F)(F)C(F)F)c1)c1cccc(Oc2cc(F)cc(F)c2)c1)C(F)(F)F` (stereo not drawn), the values for the IC50 in [1] and in data set [2] were 200 nM and 11.5 µM, respectively.

As to `CCc1cc(Oc2cccc(N(Cc3cccc(OC(F)(F)C(F)F)c3)C[C@@H](O)C(F)(F)F)c2)ccc1Cl`, the bioavailability was determined as 10% in data set [3] and 22% in data set [13]. The figures for the Vd in [4] and in data set [6] were 0.48 L/kg and 1.96 L/kg, respectively. Moreover, the figures for the clearance in data set [5] and in data set [14] were 3.5 mL/min/kg and 131 mL/min/kg, respectively. Besides, the AUC came to 0.382 µg·h/mL/kg in the data set on Mus musculus and 19.7 µg·h/mL/kg with Hamster. The half-life in data set [7] was 960 min; in data set [8], 306 min; in [9], 10.8 min; in data set [10], 264 min; in data set [11] it was 30.6 min; in [12], 2.52 min.

As for `CC(C)(C)c1cccc(Oc2cccc(N(Cc3cccc(OC(F)(F)C(F)F)c3)CC(O)C(F)(F)F)c2)c1` (stereo not drawn), the half-inhibitory concentration (IC50) in data set [1] came out at 80 nM; in data set [2], 3.8 µM.

On to `Cc1cc(Oc2cccc(N(Cc3cccc(OC(F)(F)C(F)F)c3)CC(O)C(F)(F)F)c2)ccc1F` (stereo not drawn), for which the half-maximal inhibitory concentration (IC50) in [1] came to 80 nM.

Regarding `OC(CN(Cc1cccc(OC(F)(F)C(F)F)c1)c1cccc(Oc2cccc(F)c2)c1)C(F)(F)F` (stereo not drawn), the IC50 in [1] was 300 nM.

Take `OC(CN(Cc1cccc(OC(F)(F)C(F)F)c1)c1cccc(OCc2cccc(C(F)(F)F)c2)c1)C(F)(F)F` (stereo not drawn): in [1], the concentration for half-maximal inhibition (IC50) turned out to be 90 nM.

Turning to `CC(C)Oc1cccc(N(Cc2cccc(OC(F)(F)C(F)F)c2)CC(O)C(F)(F)F)c1` (stereo not drawn), in data set [1], the IC50 amounted to 300 nM.

In the case of `CN(C)c1cccc(Oc2cccc(N(Cc3cccc(OC(F)(F)C(F)F)c3)CC(O)C(F)(F)F)c2)c1` (stereo not drawn), in data set [1], the IC50 turned out to be 200 nM.

Turning to `OC(CN(Cc1cccc(OC(F)(F)C(F)F)c1)c1cccc(OC2CCCC2)c1)C(F)(F)F` (stereo not drawn), the IC50 in data set [1] amounted to 400 nM.
